Screens: PubChem BioAssay, The Scripps Research Institute Molecular Screening Center
CHO parental Ca – counter-screen: ATP calcium response change in parental CHO cells; parental CHO-K1, ATP-induced calcium, Fluo-8 fluorescence; inhibition, % at 5.6 µM; 0.63% of 330,000 active; AID 463079;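 active = inhibition above that plate's mean sample inhibition plus 3 SD, cut at about 26% in these data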;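 also: 0% = ATP-challenged DMSO wells and 100% = DMSO wells without ATP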
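Assay system – parental CHO cells · Reagent – ATP stimulus · Detection – intracellular calcium via Fluo-8 no-wash fluorescent dye · Evaluation – percent inhibition of ATP-evoked calcium rise, normalized to controls · Controls – ATP wells versus no-ATP DMSO wells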
TAAR1 ag – human TAAR1 agonism; AID 624467; activation, % at 3 µM; CHO RD-HGA16 TAAR1, Fluo-8 calcium fluorescence; vehicle wells 0%, saturating PEA agonist 100%; 0.99% of 360,000 active;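 active = activation above the mean activation of all test compounds in the run plus 3 SD, cut at about 38% in these data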
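Test system: RD-HGA16 (CHO) cells co-expressing Gα16 and hTAAR1 / Benchmarks: DMSO vehicle as 0%, PEA at EC100 as 100% / Repeats: no replicates (n 1) / Measure: % activation from peak over basal fluorescence ratio, DMSO-to-PEA scaled / Timing: 17-24 h plating, Fluo-8 75 min 37 °C, 30 min RT / Technique: kinetic Fluo-8 calcium fluorescence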
OX1R antag-1 – antagonists of human orexin 1 receptor; O43613; CHO/OX1R cells, Fluo-8 calcium fluorescence, orexin A; inhibition, % at 5 µM; 0.43% of 330,000 active;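 active = inhibition above its plate's threshold, mean inhibition of all tested compounds on the plate plus 3 SD, cut at about 37% in these data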;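 also: 0% = orexin A challenge wells and 100% = SB-334867-A antagonist wells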
Target sequence (O43613 whole entry, looked up): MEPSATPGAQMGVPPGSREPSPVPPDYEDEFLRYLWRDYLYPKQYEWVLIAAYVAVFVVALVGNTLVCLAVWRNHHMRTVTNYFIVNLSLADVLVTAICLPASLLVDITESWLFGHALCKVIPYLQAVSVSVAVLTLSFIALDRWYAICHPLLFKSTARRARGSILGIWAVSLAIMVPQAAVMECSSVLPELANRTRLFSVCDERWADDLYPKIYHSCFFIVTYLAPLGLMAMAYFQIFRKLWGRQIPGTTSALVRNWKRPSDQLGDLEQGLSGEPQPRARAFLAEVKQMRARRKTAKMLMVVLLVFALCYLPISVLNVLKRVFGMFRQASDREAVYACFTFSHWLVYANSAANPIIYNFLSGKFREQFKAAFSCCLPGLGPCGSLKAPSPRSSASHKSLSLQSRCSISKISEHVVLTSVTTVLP
TAAR1 antag – antagonists of human TAAR1. CHO RD-HGA16 TAAR1, Fluo-8 calcium fluorescence, antagonist. inhibition, % at 3 µM. 1.5% of 360,000 active;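 active = inhibition above a per-plate cutoff, the mean inhibition of test compounds on that plate plus 3 SD, cut at about 49% in these data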;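 also: 0% = DMSO plus EC80 beta-PEA response and 100% = DMSO alone without agonist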
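Assay system: RD-HGA16 CHO cells with stable hTAAR1 and Gα16 / Reagent: EC80 β-phenethylamine stimulus / Doses: 3 µM, single point / Timing: dye loading 75 min at 37 °C, then 30 min room temperature / Measured by: Fluo-8 intracellular calcium dye fluorescence, real-time kinetic reads / Controls: vehicle wells and EC80 agonist wells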
OX1R antag-2 – antagonists of human orexin 1 receptor (OX1R). 1.8% of 330,000 active. AID 485270. O43613. inhibition, % at 6.6 µM. OX1R-expressing cells, FRET antagonist read-out; in the data active = inhibition mostly above about 38%, no sharp cut-off; inactive = mostly below about 40%;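 also: 0% = agonist challenge alone and 100% = reference antagonist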
GPR7 antagonist – antagonists of human GPR7 (neuropeptides B/W receptor 1). inhibition, % at 4.4 µM. AID 1861. P48145. GPR7-expressing cells, fluorescence antagonist assay. 1.1% of 290,000 active; in the data active = inhibition above about 16%, passing the limit was not always enough;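 also: cells stimulated with the agonist NPW; 0% = agonist with vehicle and 100% = vehicle without agonist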
Target sequence (P48145 whole entry, looked up): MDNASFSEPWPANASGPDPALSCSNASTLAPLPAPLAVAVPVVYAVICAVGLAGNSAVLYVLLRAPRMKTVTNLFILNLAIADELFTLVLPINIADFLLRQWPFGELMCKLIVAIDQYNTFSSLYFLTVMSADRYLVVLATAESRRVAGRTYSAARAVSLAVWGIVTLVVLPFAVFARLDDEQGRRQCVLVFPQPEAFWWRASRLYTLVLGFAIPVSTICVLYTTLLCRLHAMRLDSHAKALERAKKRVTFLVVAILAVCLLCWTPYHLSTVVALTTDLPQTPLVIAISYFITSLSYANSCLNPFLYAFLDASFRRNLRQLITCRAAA
TAAR1 ag conf – confirmation of human TAAR1 agonists | shares compounds with TAAR1 ag | CHO RD-HGA16 TAAR1, Fluo-8 calcium fluorescence; scaled: DMSO 0%, maximal phenethylamine 100% | activation, % at 3 µM | 82% of 2,400 active | AID 651783;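 active = activation above a cutoff set at the run's mean compound activation plus 3 SD, cut at about 39% in these data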
Ga16 ag counter – counter-screen for TAAR1 agonists: nonselective agonists in parental cells | shares compounds with TAAR1 ag | activation, % at 3 µM | 50% of 2,400 active | AID 651787 | CHO-Ga16 parental, Fluo-8 calcium fluorescence; normalized to maximal ATP response, DMSO zero;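 active = activation above the run cutoff, the mean activation over all tested wells plus 3 SD, cut at about 12% in these data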;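 also: 0% = DMSO wells and 100% = maximal ATP response on the peak over basal ratio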
TAAR1 desens – human TAAR1 agonist that also desensitizes the receptor | shares compounds with TAAR1 ag | CHO RD-HGA16 hTAAR1, Fluo-8 calcium, beta-PEA response inhibition | inhibition, % at 3 µM | 46% of 2,400 active | AID 651951;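 active = inhibition above the run cutoff, the mean inhibition of all test compounds plus 3 SD, cut at about 49% in these data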;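 also: beta-PEA stimulus applied at its EC80; loss of beta-PEA calcium signal after compound pretreatment read as receptor desensitization; 0% = DMSO with beta-PEA at EC80 and 100% = DMSO alone without agonist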
Ga16 antag count – counter-screen for TAAR1 agonists: nonselective Ga16 antagonists; shares compounds with TAAR1 ag; CHO-Ga16 ATP-induced calcium, Fluo-8 fluorescence; inhibition, % at 3 µM; 39% of 2,400 active; AID 651952;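 active = inhibition above the plate's mean compound inhibition plus 3 SD, computed per plate, cut at about 22% in these data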;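 also: 0% = EC80 ATP with DMSO and 100% = DMSO wells without ATP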
Active calls of the source: *; / = no result given. An excerpt weighted towards active compounds, which were near 4.6% of everything screened.

SMILES	CHO parental Ca	TAAR1 ag	OX1R antag-1	TAAR1 antag	OX1R antag-2	GPR7 antagonist	TAAR1 ag conf	Ga16 ag counter	TAAR1 desens	Ga16 antag count
CC1=C(C(=O)N2CCCCCC2)CC(CC(=O)NC(c2ccccc2)c2ccccc2)C(=O)N1CCC1=CCCCC1 (centres undefined)	/	0.5	/	3.9	/	/	/	/	/	/
Cc1cc(C)cc(NC(=O)c2cccc3c2C(=O)N(C2CCCCC2)C3)c1	-15.3	/	-17.6	/	3.6	-6.2	/	/	/	/
COc1ccc(C(=O)/C=C2/C(=O)Nc3ccccc32)c(OC)c1	6.8	13.0	1.9	18.9	10.6	14.8	/	/	/	/
O=C(CN1C2=NCCCN2c2ccccc21)c1cccc(Br)c1	-6.5	8.4	-11.7	-15.0	-2.9	1.3	/	/	/	/
COc1ccccc1NS(=O)(=O)c1cccc(NS(=O)(=O)c2ccc(Cl)c(C(=O)O)c2)c1	-7.0	2.7	1.8	-10.4	9.0	/	/	/	/	/
COc1ccc2c(OC)cc(=O)n(C)c2c1	0.3	67.5*	-0.2	-13.5	-6.3	-6.7	6.8	5.0	5.9	4.2
CC(O)(c1cccc(F)c1)c1nc(-c2ccc(S(C)(=O)=O)cc2)cs1 (centres undefined)	/	2.5	/	11.0	/	/	/	/	/	/
O=C(Nc1cc(F)c(Br)cc1F)c1ccc(Cl)cc1	-2.5	90.8*	-18.7	70.2*	12.2	-16.0	0.7	7.6	-0.5	11.0
Cc1ccc(CONC(=O)c2ccc([N+](=O)[O-])cc2)cc1	-3.1	1.8	3.0	-5.7	16.1	/	/	/	/	/
COc1ccc(C(=O)CC(=O)C(=O)Nc2ccccc2C(F)(F)F)cc1	-20.1	93.8*	-9.7	73.3*	-7.5	-16.5	132.2*	119.9*	86.7*	76.6*
Cc1cccc(C(=O)NNC(=S)NC(=O)c2cccs2)c1	33.5*	142.3*	32.0	60.0*	11.9	7.4	120.5*	95.2*	74.7*	53.2*
CN1C(=O)N(CC(=O)N2CCN(S(=O)(=O)c3ccc(Cl)s3)CC2)C(=O)C12CCCCC2	-17.5	4.5	-22.2	-3.3	2.9	/	/	/	/	/
Cc1ccc(C(=O)NC(=S)NNC(=O)c2ccccc2)cc1	15.4	152.6*	10.7	102.5*	6.7	-5.0	122.8*	98.5*	96.9*	68.7*
CSc1ccc(CN(C)C(=O)C(c2ccccc2)c2ccccc2)cc1	-31.1	-0.2	1.4	6.8	-6.3	-6.3	/	/	/	/
COc1cc(-c2c(C(=O)c3ccccc3)[nH]c(N)c2C(=O)NCCc2c[nH]c3ccccc23)ccc1F	/	4.9	/	6.8	/	/	/	/	/	/
O=C(Nc1ccc(OCc2ccccc2)cc1)c1cccnc1	11.9	87.8*	-1.4	56.7*	42.0	12.7	94.5*	30.5*	75.4*	25.7*
COc1ccc(CCN2CC(C#N)=C3c4cc(OC)c(OC)cc4CCN3C2)cc1OC	-18.9	4.3	-37.9	9.2	10.1	-9.8	/	/	/	/
Cc1cc(=O)[nH]c(SCC(=O)N2CCCC2)n1	-1.4	2.2	-11.0	-11.2	2.2	/	/	/	/	/
COc1ccc(S(=O)(=O)/N=C2/C=CC(=O)C(C)=C2C)cc1	-16.6	/	-27.3	/	3.4	1.1	/	/	/	/
NC(N)=Nc1cc2ccccc2c2ccccc12	-10.4	/	-3.0	/	-1.6	-6.3	/	2.7	/	5.8
Cc1cc(Nc2ccccc2)nc(NCc2ccccc2)n1	14.8	56.0*	-1.5	30.5	31.7	36.5*	75.8*	35.9*	53.3*	37.4*
Cc1ccccc1NC(=O)N1CCc2ccccc2C1	-3.6	83.6*	-4.8	0.4	7.6	-9.1	62.7*	-0.1	17.0	4.6
O=C(Nc1ccc(Cl)cc1C(F)(F)F)c1ccc(Cl)cc1	9.6	75.1*	-10.6	31.2	23.9	0.9	20.2	-0.6	18.6	9.3
COc1ccc(CNC(=O)c2cc3c(=O)n4cccc(C)c4nc3n(CC3CCCO3)c2=N)cc1 (centres undefined)	-18.3	-0.5	-17.7	-9.6	29.7	-3.2	/	/	/	/
Cc1cc(C(=O)OCC(=O)NCc2cccs2)ccc1[N+](=O)[O-]	-13.4	0.8	1.3	3.8	16.2	/	/	/	/	/
SMILES	CHO parental Ca	TAAR1 ag	OX1R antag-1	TAAR1 antag	OX1R antag-2	GPR7 antagonist	TAAR1 ag conf	Ga16 ag counter	TAAR1 desens	Ga16 antag count
Cc1nc(NC(=O)c2ccccc2)sc1-c1csc(NCCc2ccccc2)n1	-7.3	63.9*	-5.7	47.9	21.3	5.6	61.2*	20.9*	58.2*	34.3*
O=C(NNC(=O)c1ccc([N+](=O)[O-])cc1)c1ccc(Br)cc1	-4.7	0.8	2.2	-22.3	15.2	-0.6	/	/	/	/
COc1ccc(C#Cc2c(-c3ccccc3OC)oc3ccccc23)cc1	/	5.6	/	-2.6	/	/	/	/	/	/
COc1ccc(OC)c(N(CC(=O)N2CCc3ccccc3C2)S(C)(=O)=O)c1	13.6	7.5	-20.9	4.4	35.9	-2.7	/	/	/	/
O=C1CSC(c2cccc([N+](=O)[O-])c2)N1c1c(F)cccc1F (centres undefined)	-5.8	1.1	-19.6	-4.0	12.6	-0.2	/	/	/	/
COC(=O)c1sccc1S(=O)(=O)Nc1ccc(C(O)(C(F)(F)F)C(F)(F)F)cc1	/	169.1*	/	103.5*	/	/	141.8*	112.8*	102.8*	83.5*
CCOC(=O)C1CCN(C(=O)c2ccc3c(c2)S(=O)(=O)c2ccccc2C3=O)CC1	-30.1	-0.9	-41.9	0.6	31.8	-20.1	/	/	/	/
CCCC[n+]1ccn(C2=C([O-])c3ccccc3C(=O)/C2=N\S(=O)(=O)c2ccc(Br)cc2)c1	-15.4	1.6	-21.3	-15.2	20.4	-8.7	/	/	/	/
CC(C)CC1=NN2C(=N)/C(=C\c3coc4ccccc4c3=O)C(=O)N=C2S1	/	354.7*	/	104.2*	/	-9.7	148.9*	131.0*	82.0*	80.0*
O=C(CCn1nc(-c2ccccc2)ccc1=O)N1CCN(c2ccccc2)CC1	-11.5	8.0	-16.9	10.3	10.3	1.3	/	/	/	/
O=C(Nc1ccc2oc(-c3cccnc3)nc2c1)c1cccnc1	3.4	8.6	-38.3	11.8	24.4	-8.2	/	/	/	/
COc1ccccc1CCNC(=O)CCn1nc(C)c2c(C)n(-c3ccccc3)nc2c1=O	-24.5	57.8*	-24.6	6.8	23.4	-7.3	70.7*	-0.1	27.3	9.5
CC(=O)c1sc2nc(-c3cccs3)cc(C(F)(F)F)c2c1N	31.8	72.1*	42.2*	64.1*	24.7	5.3	64.9*	83.9*	63.9*	69.8*
O=C(NNC(=S)NC(=O)c1ccc(Br)cc1)c1ccc([N+](=O)[O-])cc1	10.9	124.4*	-2.5	95.2*	20.5	-3.2	141.5*	110.1*	95.6*	64.9*
COc1ccccc1N1CCN(C(=O)c2oc3ccccc3c2C)CC1	/	0.9	/	2.0	/	/	/	/	/	/
